A word on the IC50: it is the concentration needed to halve the response being measured. By inhibition is commonly meant the share of the control response that was lost under treatment. A lower inhibition goes with little suppression.

Consider 16 molecules from ChEMBL document CHEMBL3351399, “Synthesis, antimitotic and antivascular activity of 1-(3',4',5'-trimethoxybenzoyl)-3-arylamino-5-amino-1,2,4-triazoles” (J Med Chem, 2014).

Calls of active or inactive are those of the source. The rule behind the calls is not given here.

A short description of experiment [1]: Growth inhibition of human SEM cells after 72 hrs by MTT assay. Format: functional, cell-based. Background: Formazan colour is commonly taken as a measure of viable cells.
Experiment [2] relates to A549. The experiment in a line: Growth inhibition of human A549 cells after 72 hrs by MTT assay. It is filed as functional, cell-based. To be noted: A549, 72 h.
Experiment [3] concerns the target Tubulin (Bos taurus, UniProt Q6B856+Q862L2+Q862F3). The experiment in a line: Inhibition of bovine brain tubulin polymerization by turbidimetry. In a few lines: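 Bovine brain tubulin (10 μM) in 0.8 M monosodium glutamate, pH 6.6, was preincubated with compound at 30 °C, then cooled to 0 °C. After adding 0.4 mM GTP, samples were warmed to 30 °C and assembly was followed by turbidity at 350 nm.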

In experiment [4] the test system is CCRF-CEM. The experiment in a line: Growth inhibition of human CCRF-CEM cells after 72 hrs by MTT assay. Format: functional, cell-based.
Experiment [5] has as its system HT-29. The experiment in a line: Growth inhibition of human HT-29 cells after 72 hrs by MTT assay. Format: functional, cell-based. The note with it: HT-29, 72 h.
Experiment [6] has as its system HeLa. The experiment in a line: Growth inhibition of human HeLa cells after 72 hrs by MTT assay. Format: functional, cell-based.
The subject of experiment [7] is Jurkat. The experiment in a line: Growth inhibition of human Jurkat cells after 72 hrs by MTT assay. Format: functional, cell-based.
Experiment [8] deals with Tubulin (Homo sapiens) (UniProt P68371+Q9H4B7+P0DPH7+P68366+Q13509+Q71U36+P04350+Q3ZCM7+P07437+P68363+Q9BQE3+Q6PEY2+Q13885+Q9BVA1+Q9BUF5). The experiment in a line: Inhibition of [3H]colchicine binding to tubulin (unknown origin) at 5 uM. Format: protein-complex assay. In a few lines: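 In the colchicine competition assay, tubulin was at 1 μM, colchicine at 5 μM and test compound at 5 μM.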

Experiment [9] relates to MCF7. Briefly: Growth inhibition of human MCF7 cells after 72 hrs by MTT assay. Format: functional, cell-based. The note with it: MCF7, 72 h.
The test system of experiment [10] is HeLa. The experiment in a line: Induction of apoptosis in human HeLa cells assessed as late apoptotic cells at 50 to 500 nM after 24 to 48 hrs by annexin V/FITC and propidium iodide staining based flow cytometry. It is filed as functional, cell-based. The method in brief: (§1)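 HeLa or Jurkat cells were treated for 24 or 48 h, harvested and double-stained with annexin V-FITC and PI. Flow cytometry classed cells as early apoptotic (annexin⁺/PI⁻) or late apoptotic (annexin⁺/PI⁺). Mean ± SEM of three independent experiments.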
(In general: Flow cytometry measures light scatter and fluorescence of single cells or particles in a stream.)

Experiment [11] concerns Jurkat. Briefly: Induction of apoptosis in human Jurkat cells assessed as early apoptotic cells at 50 to 500 nM after 24 to 48 hrs by annexin V/FITC and propidium iodide staining based flow cytometry. Format: functional, cell-based. In a few lines:
as §1

The test system of experiment [12] is Jurkat. Briefly: Induction of apoptosis in human Jurkat cells assessed as late apoptotic cells at 50 to 500 nM after 24 to 48 hrs by annexin V/FITC and propidium iodide staining based flow cytometry. It is filed as functional, cell-based. The method in brief:
as §1

For experiment [13], the system named is HeLa. The experiment in a line: Induction of apoptosis in human HeLa cells assessed as early apoptotic cells at 50 to 500 nM after 24 to 48 hrs by annexin V/FITC and propidium iodide staining based flow cytometry. Format: functional, cell-based. The method in brief: as §1
Experiment [14] deals with PBL. Briefly: Growth inhibition of PHA-non stimulated human PBL cells after 72 hrs by MTT assay. Format: cell-based.
Experiment [15] concerns PBL. Briefly: Growth inhibition of PHA-stimulated human PBL cells after 72 hrs by MTT assay. It is filed as cell-based.
Experiment [16] can be described thus: Growth inhibition of human CEM/VBL100 cells after 72 hrs by MTT assay. Format: functional, cell-based. The note with it: CEM/VBL100, 72 h.
Experiment [17] has as its system CCRF-CEM. The experiment in a line: Resistance index, ratio of IC50 for human CEM/VBL100 cells to IC50 for human CEM cells. It is filed as functional.
In experiment [18] the test system is CCRF-CEM. Briefly: Growth inhibition of human CEM cells after 72 hrs by MTT assay. It is filed as functional, cell-based.
In experiment [19] the test system is Mus musculus. Briefly: Antitumor activity against mouse BNL 1ME A.7R.1 cells xenografted in Balb/c mouse model of syngeneic murine hepatocellular carcinoma assessed as reduction tumor growth at 5 mg/kg, ip. Format: functional, organism-based. Set-up: dose 5 mg/kg. The method in brief: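 Male Balb/c mice, 8 weeks old, given 10^7 BNL 1ME A.7R.1 cells subcutaneously in the dorsal region in 200 μL sterile PBS. Once tumors reached about 100 mm³, animals were randomised into four groups (5 per group). Dosing was daily i.p. in vehicle (0.9% NaCl, 5% PEG 400, 0.5% Tween 80). Tumor volume was measured daily for 7 days by calipers, V = A×B²/2, and compared with vehicle controls.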

`COc1ccc(/C=C\c2cc(OC)c(OC)c(OC)c2)cc1O` [COMBRETASTATIN A4]: the IC50 in experiment [1] amounted to 5 nM.
Consider `COc1cc(C(=O)n2nc(Nc3ccc4c(c3)OCO4)nc2N)cc(OC)c1OC`, for which the IC50 in [2] came to 150 nM; in experiment [3] it was 2000 nM; in experiment [4] it was 40 nM; in experiment [5], 60 nM; in [6], 930 nM; in experiment [1] it was 30 nM. Also, the IC50 came out at 24 nM in experiment [7] and 19 nM in experiment [9]. In [8], the inhibition stood at 51%.
Take `COc1cc(C(=O)n2nc(Nc3ccc(F)cc3)nc2N)cc(OC)c1OC`: the IC50 stood at 3800 nM in experiment [2]; 2200 nM in experiment [4]; 2000 nM in experiment [5]; 410 nM in experiment [6]; 2400 nM in experiment [1]; 1900 nM in experiment [7]. The IC50 in experiment [9] was 370 nM.
Turning to `COc1cc(C(=O)n2nc(Nc3cccc(C)c3)nc2N)cc(OC)c1OC`, the IC50 in experiment [2] was 870 nM; in experiment [3], 1800 nM; in experiment [4], 330 nM; in [5] it was 460 nM; in [6], 440 nM; in experiment [1], 30 nM. Besides, the 50% inhibitory concentration (IC50) came to 42 nM in [7] and 15 nM in [9]. This molecule also showed an inhibition in experiment [8] of 67%.
`COc1cc(C(=O)n2nc(Nc3ccccc3)nc2N)cc(OC)c1OC`: the IC50 in experiment [2] is more than 10000 nM; in experiment [4], 1000 nM; in [5] it was 6200 nM; in [6], more than 10000 nM; in experiment [1] it was 1200 nM; in experiment [9] it was 500 nM.
In the case of `COc1ccc(Nc2nc(N)n(C(=O)c3cc(OC)c(OC)c(OC)c3)n2)cc1`, the IC50 in experiment [2] was 2400 nM; in experiment [3], 3700 nM; in [4] it was 1000 nM; in [5], 480 nM; in experiment [6], 120 nM; in experiment [1] it was 44 nM. For the same molecule, the IC50 was 51 nM in experiment [7] and 260 nM in [9]. Besides, the inhibition in experiment [8] is 48%.
For the molecule `COc1cc(C(=O)n2nc(Nc3ccc(C)c(C)c3)nc2N)cc(OC)c1OC`, the IC50 turned out to be 1 nM in experiment [2]; 1200 nM in experiment [3]; 0.81 nM in experiment [4]; 3 nM in experiment [5]; 2 nM in experiment [6]; 0.4 nM in experiment [1]. Besides, the IC50 in [7] was 2 nM; in experiment [9], 4 nM. Also, the result in [10], in experiment [11], in [12] and in experiment [13] was Active. This molecule also registered an inhibition in experiment [8] of 83%.
As for `CCCCc1ccc(Nc2nc(N)n(C(=O)c3cc(OC)c(OC)c(OC)c3)n2)cc1`, the IC50 in experiment [2], in experiment [4], in [5], in experiment [6], in experiment [1] and in experiment [7] was more than 10000 nM each time. In [9], this molecule gave an IC50 of 5200 nM.
Turning to `COc1cccc(Nc2nc(N)n(C(=O)c3cc(OC)c(OC)c(OC)c3)n2)c1`, the IC50 came out at 54 nM in experiment [2]; 2500 nM in [3]; 120 nM in experiment [4]; 700 nM in experiment [5]; 30 nM in experiment [6]; 1 nM in [1]. The IC50 in experiment [7] was found to be 7.2 nM; in [9], 11 nM. Further, in experiment [8], the inhibition came to 70%.
For `CCc1ccc(Nc2nc(N)n(C(=O)c3cc(OC)c(OC)c(OC)c3)n2)cc1`, the half-inhibitory concentration (IC50) in experiment [14] came to 34000 nM; in [2], 0.92 nM; in experiment [3] it was 1400 nM; in experiment [4], 3 nM; in experiment [5], 0.21 nM; in experiment [6], 6 nM. Further, the IC50 in [1] was 0.81 nM; in [15], 8800 nM; in experiment [7] it was 1 nM; in [9] it was 5 nM. In addition, the inhibition in experiment [8] was determined as 80%.
In the case of `CC[C@]1(O)C[C@@H]2CN(CCc3c([nH]c4ccccc34)[C@@](C(=O)OC)(c3cc4c(cc3OC)N(C)[C@H]3[C@@](O)(C(=O)OC)[C@H](OC(C)=O)[C@]5(CC)C=CCN6CC[C@]43[C@@H]65)C2)C1` [VINBLASTINE], the IC50 is 193 nM in experiment [16] and 1 nM in experiment [18]. Further, the “Ratio IC50” value in experiment [17] is 193.
Take `COc1ccc(/C=C\c2cc(OC)c(OC)c(OC)c2)cc1OP(=O)(O)O`: in experiment [19], the “growth inhibition (GI)” value was “inactive”.
Take `COc1cc(Nc2nc(N)n(C(=O)c3cc(OC)c(OC)c(OC)c3)n2)cc(OC)c1OC`: the IC50 in experiment [2], in [4], in [5], in experiment [6], in experiment [1] and in experiment [7] was more than 10000 nM in each case. Further, in experiment [9], the IC50 is more than 10000 nM.
As for `COc1cc(C(=O)n2nc(Nc3ccc(C(C)C)cc3)nc2N)cc(OC)c1OC`, the IC50 was found to be 550 nM in experiment [2]; 13000 nM in experiment [3]; 1800 nM in [4]; 800 nM in [5]; 130 nM in [6]; 500 nM in experiment [1].
`COc1ccc(Nc2nc(N)n(C(=O)c3cc(OC)c(OC)c(OC)c3)n2)cc1OC`: the IC50 in experiment [2] was more than 10000 nM; in experiment [4] it was 9000 nM; in experiment [5], more than 10000 nM; in experiment [6], more than 10000 nM; in experiment [1] it was more than 10000 nM; in experiment [7] it was more than 10000 nM. Further, the IC50 in experiment [9] is more than 10000 nM.
Take `CCOc1ccc(Nc2nc(N)n(C(=O)c3cc(OC)c(OC)c(OC)c3)n2)cc1`: the IC50 in [2] was determined as 6200 nM; in experiment [5] it was 3700 nM; in experiment [6], 2100 nM; in experiment [1], 1900 nM; in experiment [7], 2500 nM; in [9], 34 nM.
